The source of these data is ChEMBL document CHEMBL3272061, “Experiments of synthesis of dl-camptothecin. 4. Synthesis and antileukemic activity of dl-camptothecin analogues” (J Med Chem, 1976).

The source made the active and inactive calls. The calls are words filed in the database; no cut-off is given here.

Data set [1] concerns L1210. Put plainly: Antileukemic activity against mouse L1210 cells allografted in BDF1 mouse assessed as host survival at 65.1 umol/kg, ip after 30 days. The format is functional, organism-based. Put shortly:
(§1)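 BDF1 mice, 5 weeks old; test groups four males + four females, controls five + five. 5×10^5 L1210 cells in 0.1 ml saline given ip. Compound, suspended in suspending vehicle (sodium salt dissolved), injected ip once on the day after inoculation. Survival followed to 30 days; mice surviving beyond 30 days counted as 30 days and scored as survivor fraction; activity as increased life span over controls.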

Data set [2] is described as follows: Solubility of the compound. In kind it is physicochemical.
Data set [3] deals with L1210. Put plainly: Antileukemic activity against mouse L1210 cells allografted in BDF1 mouse assessed as host survival at 130 umol/kg, ip after 30 days. The format is functional, organism-based. Put shortly:
as §1

The subject of data set [4] is L1210. Put plainly: Antileukemic activity against mouse L1210 cells allografted in BDF1 mouse assessed as host survival at 26 umol/kg, ip after 30 days. The format is functional, organism-based. Put shortly: as §1
Data set [5] has as its system L1210. Put plainly: Antileukemic activity against mouse L1210 cells allografted in BDF1 mouse assessed as increase in life span of host at 26 umol/kg, ip relative to control. The format is functional. Put shortly: (§2)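 BDF1 mice, 5 weeks old, were inoculated ip with 5×10^5 L1210 cells; test groups had 4 males and 4 females, controls 5 males and 5 females. A single ip dose was given on the day after inoculation, as a suspension in vehicle for the insoluble compounds. Read-out was increase in life span over controls, with survivors past 30 days counted as 30 days.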

Data set [6] has as its system L1210. Put plainly: Antileukemic activity against mouse L1210 cells allografted in BDF1 mouse assessed as increase in life span of host at 130 umol/kg, ip relative to control. The format is functional. Put shortly:
(§3)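 BDF1 mice, 5 weeks old, were inoculated ip with 5×10^5 L1210 cells in 0.1 ml saline. Test groups were 4 male and 4 female mice; controls were 5 male and 5 female. Insoluble compounds were suspended in vehicle. Dosing was ip, either once on the day after inoculation or daily for 5 days. Read-out was increase in life span over controls. Mice alive beyond 30 days were counted as 30 days and scored as survivors.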

Data set [7] deals with L1210. Put plainly: Antileukemic activity against mouse L1210 cells allografted in BDF1 mouse assessed as host survival at 5.56 umol/kg, ip after 30 days. The format is functional, organism-based. The procedure, abridged: as §3
The subject of data set [8] is L1210. Put plainly: Antileukemic activity against mouse L1210 cells allografted in BDF1 mouse assessed as increase in life span of host at 65.1 umol/kg, ip relative to control. In kind it is functional. Put shortly: as §2
In data set [9] the test system is L1210. Put plainly: Antileukemic activity against mouse L1210 cells allografted in BDF1 mouse assessed as host survival at 139 umol/kg, ip after 30 days. In kind it is functional, organism-based. Put shortly: as §3
Data set [10] relates to L1210. Put plainly: Antileukemic activity against mouse L1210 cells allografted in BDF1 mouse assessed as host survival at 27.8 umol/kg, ip after 30 days. In kind it is functional, organism-based. Put shortly: as §3
The subject of data set [11] is L1210. Put plainly: Antileukemic activity against mouse L1210 cells allografted in BDF1 mouse assessed as host survival at 5.58 umol/kg, ip after 30 days. The format is functional, organism-based. Particulars: 5.56 umol/kg, in the assay text read “5.56 umol/kg” for “5.58 umol/kg”. Put shortly: as §1
Data set [12] deals with L1210. Put plainly: Antileukemic activity against mouse L1210 cells allografted in BDF1 mouse assessed as host survival at 69.4 umol/kg, ip after 30 days. In kind it is functional, organism-based. The procedure, abridged: as §1
Data set [13] deals with L1210. Put plainly: Antileukemic activity against mouse L1210 cells allografted in BDF1 mouse assessed as increase in life span of host at 69.4 umol/kg, ip relative to control. In kind it is functional. The procedure, abridged:
as §2

The test system of data set [14] is L1210. Put plainly: Antileukemic activity against mouse L1210 cells allografted in BDF1 mouse assessed as increase in life span of host at 139 umol/kg, ip relative to control. In kind it is functional. The procedure, abridged: as §3
In data set [15] the test system is L1210. Put plainly: Antileukemic activity against mouse L1210 cells allografted in BDF1 mouse assessed as host survival at 1 umol/kg, ip qd for 5 days measured after 30 days. In kind it is functional, organism-based. Put shortly: as §3
Data set [16] deals with L1210. Put plainly: Antileukemic activity against mouse L1210 cells allografted in BDF1 mouse assessed as host survival at 12.5 umol/kg, ip qd for 5 days measured after 30 days. In kind it is functional, organism-based. The procedure, abridged: as §3
Data set [17] relates to L1210. Put plainly: Antileukemic activity against mouse L1210 cells allografted in BDF1 mouse assessed as host survival at 25 umol/kg, po qd for 4 days measured after 30 days. In kind it is functional, organism-based.
The subject of data set [18] is L1210. Put plainly: Antileukemic activity against mouse L1210 cells allografted in BDF1 mouse assessed as host survival at 5 umol/kg, ip qd for 5 days measured after 30 days. The format is functional, organism-based. The procedure, abridged: as §3
The subject of data set [19] is L1210. Put plainly: Antileukemic activity against mouse L1210 cells allografted in BDF1 mouse assessed as host survival at 12.5 umol/kg, po qd for 5 days measured after 30 days. In kind it is functional, organism-based.
Data set [20] concerns L1210. Put plainly: Antileukemic activity against mouse L1210 cells allografted in BDF1 mouse assessed as host survival at 25 umol/kg, sc qd for 5 days measured after 30 days. The format is functional, organism-based.
For data set [21], the system named is L1210. Put plainly: Antileukemic activity against mouse L1210 cells allografted in BDF1 mouse assessed as host survival at 1 umol/kg, sc qd for 5 days measured after 30 days. In kind it is functional, organism-based.
The test system of data set [22] is L1210. Put plainly: Antileukemic activity against mouse L1210 cells allografted in BDF1 mouse assessed as host survival at 5 umol/kg, po qd for 5 days measured after 30 days. The format is functional, organism-based.
Data set [23] relates to L1210. Put plainly: Antileukemic activity against mouse L1210 cells allografted in BDF1 mouse assessed as host survival at 5 umol/kg, sc qd for 5 days measured after 30 days. In kind it is functional, organism-based.

Take `C=CCC1(CC=C)C(=O)OCc2c1cc1n(c2=O)Cc2cc3ccccc3nc2-1`: the result in the data set with L1210 [1], in the data set on L1210 [3], in the data set with L1210 [4] and in the data set with L1210 [7] was inactive. Moreover, the solubility result in [2] is listed as “Insoluble”. In the data set on L1210 [5], the ILS at 26 µmol/kg is -8%. For the same compound, the ILS at 130 µmol/kg in the data set with L1210 [6] is 1%. Moreover, the ILS at 65.1 µmol/kg in the data set with L1210 [8] stood at 5%.
Regarding `CCC1(CC)C(=O)OCc2c1cc1n(c2=O)Cc2cc3ccccc3nc2-1`, the solubility entry in data set [2] is on record as “Insoluble”. The result in the data set with L1210 [9], with L1210 [10], in the data set on L1210 [11] and with L1210 [12] was inactive. The ILS at 69.4 µmol/kg in the data set on L1210 [13] was found to be 5%. Also, in the data set on L1210 [14], the ILS at 139 µmol/kg was -11%.
Consider `C=CCC1(O)C(=O)OCc2c1cc1n(c2=O)Cc2cc3ccccc3nc2-1` (centres undefined), for which the outcome in the data set with L1210 [15], in the data set with L1210 [16], in the data set on L1210 [17], in the data set with L1210 [18], in the data set with L1210 [19] and in the data set with L1210 [20] was inactive. The outcome in the data set on L1210 [21], in the data set on L1210 [22] and in the data set on L1210 [23] was inactive.
